Screens: PubChem BioAssay, several laboratories
Compounds with a hit are over-represented: about 5.1% of the library has one in this group of screens.
APP 5'UTR act: activates APP 5'UTR luciferase reporter; SH-SY5Y APP 5'UTR luciferase reporter, luminescence; zero percent = DMSO vehicle wells; 190,000 tested, 1% active; activation, % at 2 µM;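 active means activation above a set limit, based on mean plus 3 SD of controls, cut at about 140% in these data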
STAT1 act: activators of IFN-gamma induced STAT1 signaling; NIH 3T3 STAT1-luciferase reporter, luminescence; 100% = IFN-gamma alone, no compound; activation (% of control), % at 5.5 µM; 200,000 tested, 2.6% active; AID 932;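 active means activation above the screen-wide mean activation plus 3 SD, cut at about 130% in these data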
STAT1 inh: reduces IFN-gamma driven STAT1 reporter signal | NIH 3T3 STAT1-luciferase reporter, luminescence | inhibition, % at 5.5 µM | 200,000 tested, 0.35% active | AID 920;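 active means inhibition above a set limit, the mean inhibition across all tested compounds plus 3 SD, cut at about 34% in these data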
STAT3 inh: inhibitors of IL-6 induced STAT3 signaling | U3A cells, IL-6 STAT3-luciferase reporter, luminescence; host cell line lacks STAT1 | inhibition, % at 5.5 µM | 190,000 tested, 0.89% active | AID 862;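 active means inhibition above the mean inhibition across all screened compounds plus 3 SD, cut at about 44% in these data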
STAT3 activator: increases IL-6 driven STAT3 reporter signal; U3A cells, IL-6 STAT3-luciferase reporter, luminescence; 100% = signal with IL-6 EC80 alone; activation (% of control), % at 5.6 µM; 190,000 tested, 0.91% active; AID 871;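 active means activation above the screen-wide mean of compound activation plus 3 SD, cut at about 130% in these data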
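Assay system – human STAT1-deficient U3A cells with stable STAT3-luciferase reporter · Also added – IL-6 (33 ng/mL) · Schedule – compound 1 h, then IL-6 6 h at 37 °C · Technique – reporter luminescence signal · Evaluation – % activation versus median of IL-6-stimulated wells · Benchmarks – IL-6-only wells as 100% reference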
NF-kB neuron act: raises NF-kB expression in human neuronal cells. NF-kB reporter expression; stronger effect = higher value. fold change at 12.5 µM. 190,000 tested, 1.6% active. AID 1239; in the data active means fold change above about 3.3
Large screens that a line does not name were inactive.

CCN(CC)S(=O)(=O)c1cc(C(=O)OCC(=O)c2ccc3c(c2)NC(=O)CO3)ccc1F	none
COc1cccc(Nc2nc3ccc(OC)cc3s2)c1	APP 5'UTR act 194.6, STAT1 act 129.3, NF-kB neuron act 4.74
Cc1ccc2nc(NC(=O)c3ccc4ncsc4c3)sc2c1	APP 5'UTR act 172.2, STAT1 act 147.4, NF-kB neuron act 4.12
O=C(CSc1nnc(CNc2ccc(Cl)cc2)o1)Nc1nc2ccccc2s1	none
O=C(/C=C/c1ccc(F)cc1)NCCC1=CCCCC1	none
COc1cccc(Nc2n[nH]c(=S)s2)c1	none
Cc1ccc2nc(SCC(=O)c3cc(C)n(C)c3C)[nH]c2c1	NF-kB neuron act 3.4
O=C(Nc1ccccc1)c1ccncc1	none
CCC(CO)Nc1ncnc2c1cnn2-c1ccc(OC)cc1 (centres undefined)	APP 5'UTR act 148.0, STAT1 act 146.9
O=C(CSc1ncnc2c1oc1ccccc12)Nc1nccs1	none (no result: STAT3 inh, STAT3 activator)
O=Cc1s/c(=N\S(=O)(=O)c2ccccc2)n(CCCCl)c1Cl	STAT1 act 136.3
O=c1oc2ccccc2cc1-c1ccc(O)cc1	STAT1 act 133.6
CCOC(=O)c1cnc(SCC(C)C)nc1N	APP 5'UTR act 146, STAT1 act 137, NF-kB neuron act 4.7
CCC(=O)Nc1ccc(-c2cc3ccccc3oc2=O)cc1	STAT1 act 143.1
O=S(=O)(Nc1nc2c(s1)CCCC2)c1ccc(F)cc1	none
CC1=CC(=O)C=C(C)C1=NOC(=O)/C=C\c1ccccc1	none
c1ccc2c(c1)[nH]c1c(N3CCSCC3)ncnc12	STAT1 inh 37.8
COc1cccc(-c2cc3nc4c(c(NCC(C)(C)CN(C)C)n3n2)CCCC4)c1	STAT1 act 140
C=CCNc1nc(N2CCCCC2)c(C#N)c2c1CN(Cc1ccccc1)CC2	NF-kB neuron act 4.7
Fc1cccc2sc(Nc3nnc(-c4ccco4)o3)nc12	STAT1 act 132.3
Cc1ccc(N(CC(=O)Nc2cc(Cl)ccc2Oc2ccccc2)S(C)(=O)=O)cc1C	none
C/C(CCc1ccccc1)=N/NC(=O)C(=O)NCc1ccccc1	none
CCC1(C)Cc2nc3sc(C(=O)O)c(N)c3cc2CO1 (centres undefined)	none
Cc1cc(C)nc(NC(N)=NCCc2c[nH]c3ccccc23)n1	STAT1 inh 37, STAT3 inh 46
Cc1ccc(S(=O)(=O)N(C)CC(=O)Nc2cccc(C)n2)cc1	none
O=C(Cc1cccs1)Nc1nc2c(s1)CCCC2	STAT1 act 131, NF-kB neuron act 6.1
Cc1ccc2nc(NCc3ccccc3)[nH]c2c1	NF-kB neuron act 4.8
O=C(NCc1ccc(F)cc1)c1nc(-c2cccs2)no1	none
C=CCNC(=O)CN(c1ccccc1OCC)S(=O)(=O)c1ccc(C)cc1	none
CC(=O)Nc1ccc(NC(=O)CSc2nnc(-c3ccc(NS(C)(=O)=O)cc3)n2C)cc1C	none
COc1ccc(Nc2ncnc3ccccc23)cc1	STAT1 act 129.4
Cc1sc2c(c1C)C(=O)NC(c1cccc(O)c1)N2 (centres undefined)	STAT3 activator 144
COC(=O)c1ccc(NC(=S)Nc2ccc(O)cc2)cc1	none
CCOC(=O)C1CCN(C(=O)CCc2c(C)nc3cc(-c4ccccc4)nn3c2C)CC1	none
CC(=O)N1N=C(c2ccc(C)cc2)CC1c1ccco1 (centres undefined)	none
CCOc1ccc(C(=O)/C=C/c2cn(CN3CCN(C)CC3)c3ccccc23)cc1	NF-kB neuron act 3.42
Oc1ccccc1NCC(O)Cn1ccc2ccccc21 (centres undefined)	STAT3 activator 134.5
Nc1[nH]c(N=NC(=O)c2ccccc2)c2ccccc12	STAT1 act 142.2, NF-kB neuron act 3.37
CCOc1ccc2[nH]c(=O)c(CN(Cc3nnnn3Cc3ccco3)C3CCCCC3)cc2c1	none
Cc1ccc(/C=N/n2c(C)nnc2C)o1	none
COc1ccc(-c2cc3ncc(C(C)=O)c(C)n3n2)cc1	APP 5'UTR act 141.4, STAT1 act 135.0
Nc1nc(COc2ccc3ccccc3c2)cs1	STAT1 act 138
O=C(/C=C/c1ccco1)c1ccc(O)cc1	NF-kB neuron act 3.32
C(=N\Nc1ccccn1)/c1ccc2c(c1)OCCO2	APP 5'UTR act 140.1, STAT1 act 137.0
Cc1ccc(Nc2nc(N)nc(CSc3ncccn3)n2)cc1	STAT1 act 130.5, NF-kB neuron act 5.39
N#Cc1cn(-c2ccccc2)nc1-c1ccc2c(c1)OCCO2	STAT1 act 146
O=C(c1ccccc1)n1ccc(-c2cnc(-c3ccccc3)s2)n1	APP 5'UTR act 141, NF-kB neuron act 6
COc1cc(OC)c(NC(=O)c2ccco2)cc1Cl	none
CCC(CC)NC(=O)COC(=O)c1ccc(OCC(=O)Nc2ccccc2OC)c(OC)c1	none
COC(=O)C1=C(NC(=O)c2ccc(C)c(C)c2)CCS1	STAT3 activator 134
CCCCCCCOc1ccc(OC(=O)c2ccncc2)cc1	NF-kB neuron act 8.6
CCCCCCCCNc1ncnc2ccccc12	STAT3 inh 88.6
Cc1ccc(C(=O)NCC(=O)OCc2csc(-c3ccccc3)n2)cc1	none
Cc1cc(C(=O)CSc2nnc(-c3ccccc3)n2Cc2ccc3c(c2)OCO3)c(C)n1C	none
CCOC(=O)c1ccc2ncc(-c3ccccc3)nc2c1	APP 5'UTR act 139, STAT1 act 148, NF-kB neuron act 4.2
Cc1ccc(S(=O)(=O)NC(CC(=O)N2CCOCC2)c2ccco2)cc1 (centres undefined)	none
Cn1c2c(c(=O)n(C)c1=O)C(C(F)(F)F)(C(F)(F)F)N=C(c1ccc(Cl)cc1)N2	STAT1 inh 70.6, STAT3 inh 89.4
Fc1ccc(N/N=C/c2ccncc2)c(F)c1	STAT1 act 129
COCCNC(=S)NNc1ccccc1[N+](=O)[O-]	STAT3 activator 135.6
Cc1ccc2nc(NC(=O)CCCC(=O)O)sc2c1	STAT1 inh 51.5, STAT3 inh 79.5
O=C(Cc1cccs1)Nc1nc2c(ccc3ccccc32)s1	STAT3 activator 159
Nc1nc2c(s1)COc1ccccc1-2	none
CC(=O)c1cnc(Nc2ccc(C)cc2)s1	STAT1 act 137
CCCCCCc1ccc(-c2ncc(N)cn2)cc1	STAT1 act 139, NF-kB neuron act 4.4
CCOc1cc(C(=O)N2CCN(C/C=C/c3ccccc3)CC2)cc(OCC)c1OCC	none
COc1ccc(OCCC(=O)Nc2nccs2)cc1	none
COCCn1c(SCC(=O)Nc2cc(C)on2)nnc1-c1c[nH]c2ccccc12	none (no result: APP 5'UTR act)
O=C(Nc1ccc(Cl)cc1)OCc1ccccn1	STAT1 act 144
O=C(Cc1ccccc1)Nc1ccc2c(c1)CCC2	STAT1 act 132.9
COc1cccc(/C=N/NC(=O)CC(=O)NCCc2ccccc2)c1OC	none
O=C(Cn1nnc2ccccc21)Nc1ccc(Cl)cn1	none
CCOC(=O)c1cc2cc(F)ccc2nc1C	none
O=C1OC(c2ccccc2)=N/C1=C\N1CCCCC1	STAT1 act 142.9
